Laboratory results: ChEMBL document CHEMBL1148274, “Bile acid amides derived from chiral amino alcohols: novel antimicrobials and antifungals” (Bioorg Med Chem Lett, 2004)
Converted amounts (≈) assume the structure as drawn.

How the values were obtained:
Aspergillus niger = test: Antifungal activity against Aspergillus niger was determined by twofold Micro-broth dilution assay; format: functional, organism-based; settings: Aspergillus niger; read-out: IC50
Summary of the method: (§1)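 Fungal strains tested by two-fold serial broth microdilution in microtitre plates. Cells diluted in phosphate-buffered saline to 10^6 cfu/mL and inoculated at a final 10^3 cells per 150 µL medium. Medium/inoculum and solvent controls were included. Incubation at 28 °C, then OD read at 600 nm. IC50 is the concentration at which growth is 50% of the control inoculum.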

Aspergillus flavus = test: Antifungal activity against Aspergillus flavus was determined by twofold Micro-broth dilution assay; format: functional, organism-based; settings: Aspergillus flavus; read-out: IC50; summary of the method: as §1
Candida albicans = test: Antifungal activity against Candida albicans was determined by twofold Micro-broth dilution assay; format: functional, organism-based; settings: Candida albicans; read-out: IC50; summary of the method: as §1
Cryptococcus neoformans = test: Antifungal activity against Cryptococcus neoformans was determined by twofold Micro-broth dilution assay; format: functional, organism-based; summary of the method: as §1
Enterococcus faecalis = test: Antibacterial activity against gram positive bacteria Enterococcus faecalis was determined by twofold Micro-broth dilution assay; format: functional, organism-based
Summary of the method: (§2)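 Broth microdilution with two-fold serial dilutions of compound added to pre-inoculated microtitre plates. Inoculum diluted in phosphate-buffered saline to 10^6 cfu/mL, then plated at a final 10^3 cells per 150 µL medium. Controls were medium plus inoculum and a solvent control at the highest-concentration solvent level. Plates incubated at 37 °C and read by OD at 600 nm. IC50 is the concentration giving 50% of control-inoculum growth.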

Escherichia coli = test: Antibacterial activity against gram negative bacteria Escherichia coli was determined by twofold Micro-broth dilution assay; format: functional, organism-based; summary of the method: as §2
Klebsiella aerogenes = test: Antibacterial activity against gram negative bacteria Enterobacter aerogens was determined by twofold Micro-broth dilution assay; format: functional, organism-based; summary of the method: as §2
Histoplasma capsulatum = test: Antifungal activity against Histoplasma capsulatum was determined by twofold Micro-broth dilution assay; format: functional, organism-based
Summary of the method: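 Fungal broth microdilution. Cells were diluted to 10^6 cfu/mL in phosphate-buffered saline and seeded at a final 10^3 cells per well. Two-fold serial compound dilutions were added. Plates carried inoculum-only and solvent controls, the solvent matched to the highest concentration. After incubation at 28 °C, OD was read at 600 nm. IC50 is the concentration where growth is 50% of control.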

Nannizzia gypsea = test: Antifungal activity against Microsporum gypseum was determined by twofold Micro-broth dilution assay; format: functional, organism-based; settings: Nannizzia gypsea; read-out: IC50; summary of the method: as §1
Salmonella typhimurium = test: Antibacterial activity against gram negative bacteria Salmonella Typhimurium was determined by twofold Micro-broth dilution assay; format: functional, organism-based, Salmonella enterica subsp. enterica serovar Typhimurium; settings: Salmonella enterica; summary of the method: as §2
Salmonella typhi = test: Antibacterial activity against gram negative bacteria Salmonella typhi was determined by twofold Micro-broth dilution assay; format: functional, organism-based, Salmonella enterica subsp. enterica serovar Typhi; settings: Salmonella enterica
Staphylococcus aureus = test: Antibacterial activity against gram positive bacteria Staphylococcus aureus was determined by twofold Micro-broth dilution assay; format: functional, organism-based; summary of the method: as §2
Shigella flexneri = test: Antibacterial activity against gram negative bacteria Shigella flexenerii was determined by twofold Micro-broth dilution assay; format: functional, organism-based; summary of the method: as §2
Sporothrix schenckii = test: Antifungal activity against Sporothrix schenck ii was determined by twofold Micro-broth dilution assay; format: functional, organism-based; settings: Sporothrix schenckii; read-out: IC50; summary of the method: as §1
Streptococcus mutans = test: Antibacterial activity against gram positive bacteria Streptococcus mutans was determined by twofold Micro-broth dilution assay; format: functional, organism-based; summary of the method: as §2
Trichophyton rubrum = test: Antifungal activity against Trichophyton rubrum was determined by twofold Micro-broth dilution assay; format: functional, organism-based; settings: Trichophyton rubrum; read-out: IC50; summary of the method: as §1
[1] = system: Staphylococcus epidermidis; test: Antibacterial activity against gram positive bacteria Staphylococcus epidermidis was determined by twofold Micro-broth dilution assay; format: functional, organism-based; summary of the method: as §2

**Q.** Which results are given for `C[C@H](CCC(=O)N[C@H](CO)[C@H](O)c1ccc([N+](=O)[O-])cc1)[C@H]1CC[C@H]2[C@@H]3C(O)C[C@@H]4C[C@H](O)CC[C@]4(C)[C@H]3C[C@H](O)[C@]12C` (stereo not given in full)?
**A.** IC50 (Aspergillus niger): > 250 µg/mL; IC50 (Aspergillus flavus): > 250 µg/mL; IC50 (Candida albicans): > 250 µg/mL; IC50 (Cryptococcus neoformans): > 250 µg/mL; IC50 (Enterococcus faecalis): 60 µg/mL (≈ 99.5 µM); IC50 (Escherichia coli): > 250 µg/mL; IC50 (Klebsiella aerogenes): > 250 µg/mL; IC50 (Histoplasma capsulatum): > 250 µg/mL; IC50 (Nannizzia gypsea): > 250 µg/mL; IC50 (Salmonella typhimurium): > 250 µg/mL; IC50 (Salmonella typhi): > 250 µg/mL; IC50 (Staphylococcus aureus): 75 µg/mL (≈ 124 µM); IC50 (Shigella flexneri): > 250 µg/mL; IC50 (Sporothrix schenckii): > 250 µg/mL; IC50 (Streptococcus mutans): 6 µg/mL (≈ 9.95 µM); IC50 (Trichophyton rubrum): > 250 µg/mL; IC50 [1]: 100 µg/mL (≈ 166 µM)

**Q.** Which results are given for `C[C@H](CCC(=O)N[C@H](CO)[C@H](O)c1ccccc1)[C@H]1CC[C@H]2[C@@H]3C(O)C[C@@H]4C[C@H](O)CC[C@]4(C)[C@H]3C[C@H](O)[C@]12C` (stereo not given in full)?
**A.** IC50 (Aspergillus niger): > 250 µg/mL; IC50 (Aspergillus flavus): > 250 µg/mL; IC50 (Candida albicans): > 250 µg/mL; IC50 (Cryptococcus neoformans): > 250 µg/mL; IC50 (Enterococcus faecalis): 60 µg/mL (≈ 108 µM); IC50 (Escherichia coli): > 250 µg/mL; IC50 (Klebsiella aerogenes): > 250 µg/mL; IC50 (Histoplasma capsulatum): > 250 µg/mL; IC50 (Nannizzia gypsea): > 250 µg/mL; IC50 (Salmonella typhimurium): > 250 µg/mL; IC50 (Salmonella typhi): > 250 µg/mL; IC50 (Staphylococcus aureus): > 250 µg/mL; IC50 (Shigella flexneri): > 250 µg/mL; IC50 (Sporothrix schenckii): > 250 µg/mL; IC50 (Streptococcus mutans): 40 µg/mL (≈ 71.7 µM); IC50 (Trichophyton rubrum): > 250 µg/mL; IC50 [1]: 40 µg/mL (≈ 71.7 µM)

**Q.** What does the source list for `C[C@H](CCC(=O)N[C@@H](CO)[C@@H](O)c1ccccc1)[C@H]1CC[C@H]2[C@@H]3C(O)C[C@@H]4C[C@H](O)CC[C@]4(C)[C@H]3C[C@H](O)[C@]12C` (stereo not given in full)?
**A.** IC50 (Aspergillus niger): > 250 µg/mL; IC50 (Aspergillus flavus): > 250 µg/mL; IC50 (Candida albicans): > 250 µg/mL; IC50 (Cryptococcus neoformans): > 250 µg/mL; IC50 (Enterococcus faecalis): 40 µg/mL (≈ 71.7 µM); IC50 (Escherichia coli): > 250 µg/mL; IC50 (Klebsiella aerogenes): > 250 µg/mL; IC50 (Histoplasma capsulatum): > 250 µg/mL; IC50 (Nannizzia gypsea): > 250 µg/mL; IC50 (Salmonella typhimurium): > 250 µg/mL; IC50 (Salmonella typhi): > 250 µg/mL; IC50 (Staphylococcus aureus): > 250 µg/mL; IC50 (Shigella flexneri): > 250 µg/mL; IC50 (Sporothrix schenckii): > 250 µg/mL; IC50 (Streptococcus mutans): 60 µg/mL (≈ 108 µM); IC50 (Trichophyton rubrum): > 250 µg/mL; IC50 [1]: 20 µg/mL (≈ 35.9 µM)

**Q.** With `CN[C@H](CC(C)C)C(=O)N[C@H]1C(=O)N[C@@H](CC(N)=O)C(=O)N[C@H]2C(=O)N[C@H]3C(=O)N[C@H](C(=O)N[C@H](C(=O)O)c4cc(O)cc(O)c4-c4cc3ccc4O)[C@H](O)c3ccc(c(Cl)c3)Oc3cc2cc(c3O[C@@H]2O[C@H](CO)[C@@H](O)[C@H](O)[C@H]2O[C@H]2C[C@](C)(N)[C@H](O)[C@H](C)O2)Oc2ccc(cc2Cl)[C@H]1O` [VANCOMYCIN] as the compound, how does the IC50 (Enterococcus faecalis) read?
**A.** 0.06 µg/mL (≈ 0.0414 µM)

**Q.** What about the IC50 (Escherichia coli) of the same compound?
**A.** > 250 µg/mL

**Q.** What about the IC50 (Klebsiella aerogenes) of the same compound?
**A.** > 250 µg/mL

**Q.** What about the IC50 (Salmonella typhimurium) of the same compound?
**A.** > 250 µg/mL

**Q.** And the IC50 (Salmonella typhi)?
**A.** > 250 µg/mL

**Q.** And the IC50 (Staphylococcus aureus)?
**A.** 0.12 µg/mL (≈ 0.0828 µM)

**Q.** And the IC50 (Shigella flexneri)?
**A.** > 250 µg/mL

**Q.** And the IC50 (Streptococcus mutans)?
**A.** 0.12 µg/mL (≈ 0.0828 µM)

**Q.** What about the IC50 [1] of the same compound?
**A.** 0.3 µg/mL (≈ 0.207 µM)

**Q.** What does the source list for `Clc1ccccc1C(c1ccccc1)(c1ccccc1)n1ccnc1` [CLOTRIMAZOLE]?
**A.** IC50 (Aspergillus niger): 5 µg/mL (≈ 14.5 µM); IC50 (Aspergillus flavus): 0.5 µg/mL (≈ 1.45 µM); IC50 (Candida albicans): 0.0312 µg/mL (≈ 0.0906 µM); IC50 (Nannizzia gypsea): 0.625 µg/mL (≈ 1.81 µM); IC50 (Sporothrix schenckii): 0.0312 µg/mL (≈ 0.0906 µM); IC50 (Trichophyton rubrum): 0.625 µg/mL (≈ 1.81 µM)

**Q.** Which IC50 (Aspergillus niger) does the source give for `C[C@H](CCC(=O)N[C@@H](CO)[C@@H](O)c1ccccc1)[C@H]1CC[C@H]2[C@@H]3CC[C@@H]4C[C@H](O)CC[C@]4(C)[C@H]3C[C@H](O)[C@]12C` here?
**A.** > 250 µg/mL

**Q.** And the IC50 (Aspergillus flavus)?
**A.** > 250 µg/mL

**Q.** What about the IC50 (Candida albicans) of the same compound?
**A.** > 250 µg/mL

**Q.** What about the IC50 (Cryptococcus neoformans) of the same compound?
**A.** 62.5 µg/mL (≈ 115 µM)

**Q.** What about the IC50 (Enterococcus faecalis) of the same compound?
**A.** > 250 µg/mL

**Q.** And the IC50 (Escherichia coli)?
**A.** > 250 µg/mL

**Q.** And the IC50 (Klebsiella aerogenes)?
**A.** > 250 µg/mL

**Q.** And the IC50 (Histoplasma capsulatum)?
**A.** > 250 µg/mL

**Q.** What about the IC50 (Nannizzia gypsea) of the same compound?
**A.** > 250 µg/mL

**Q.** And the IC50 (Salmonella typhimurium)?
**A.** > 250 µg/mL

**Q.** And the IC50 (Salmonella typhi)?
**A.** > 250 µg/mL

**Q.** What about the IC50 (Staphylococcus aureus) of the same compound?
**A.** > 250 µg/mL

**Q.** And the IC50 (Shigella flexneri)?
**A.** > 250 µg/mL

**Q.** And the IC50 (Sporothrix schenckii)?
**A.** > 250 µg/mL

**Q.** What about the IC50 (Streptococcus mutans) of the same compound?
**A.** 60 µg/mL (≈ 111 µM)

**Q.** And the IC50 (Trichophyton rubrum)?
**A.** > 250 µg/mL

**Q.** And the IC50 [1]?
**A.** 220 µg/mL (≈ 406 µM)

**Q.** For `C[C@H](CCC(=O)N[C@@H](CO)[C@@H](O)c1ccc([N+](=O)[O-])cc1)[C@H]1CC[C@H]2[C@@H]3C(O)C[C@@H]4C[C@H](O)CC[C@]4(C)[C@H]3C[C@H](O)[C@]12C` (stereo not given in full), which IC50 (Aspergillus niger) is on record?
**A.** > 250 µg/mL

**Q.** What about the IC50 (Aspergillus flavus) of the same compound?
**A.** > 250 µg/mL

**Q.** What about the IC50 (Candida albicans) of the same compound?
**A.** > 250 µg/mL

**Q.** And the IC50 (Cryptococcus neoformans)?
**A.** > 250 µg/mL

**Q.** And the IC50 (Enterococcus faecalis)?
**A.** > 250 µg/mL

**Q.** And the IC50 (Escherichia coli)?
**A.** > 250 µg/mL

**Q.** What about the IC50 (Klebsiella aerogenes) of the same compound?
**A.** > 250 µg/mL

**Q.** What about the IC50 (Histoplasma capsulatum) of the same compound?
**A.** > 250 µg/mL

**Q.** And the IC50 (Nannizzia gypsea)?
**A.** > 250 µg/mL

**Q.** What about the IC50 (Salmonella typhimurium) of the same compound?
**A.** > 250 µg/mL

**Q.** What about the IC50 (Salmonella typhi) of the same compound?
**A.** > 250 µg/mL

**Q.** What about the IC50 (Staphylococcus aureus) of the same compound?
**A.** 75 µg/mL (≈ 124 µM)

**Q.** What about the IC50 (Shigella flexneri) of the same compound?
**A.** > 250 µg/mL

**Q.** What about the IC50 (Sporothrix schenckii) of the same compound?
**A.** > 250 µg/mL

**Q.** What about the IC50 (Streptococcus mutans) of the same compound?
**A.** 40 µg/mL (≈ 66.4 µM)

**Q.** And the IC50 (Trichophyton rubrum)?
**A.** > 250 µg/mL

**Q.** What about the IC50 [1] of the same compound?
**A.** > 250 µg/mL
